Source: PubChem BioAssay
C2C12 statin: protects C2C12 myotubes from simvastatin toxicity | rescue of ATP level, % at 7.49 µM | AID 602340 | ATP luminescence, 48 h; scaled: DMSO 0, geranylgeraniol control 100 | actives 0.78% (n = 330,000);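 active = mean ATP rescue above about 67%, or every replicate alone reaching that limit, limit read from the data, passing the limit was not always enough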;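 also: myotubes were challenged with 10 µM simvastatin during compound exposure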
PDI turbidity: PDI (human) enzyme inhibition | P07237 | PDI insulin aggregation turbidity, A650, 90 min | inhibition, % at 10 µM | actives 0.052% (n = 350,000) | AID 588391;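 active = mean inhibition across replicates of 30% or more, whatever share of single replicates reach that level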
DENV2 CPE: protects cells from dengue virus 2 cytopathic effect | CPE inhibition, % at 9.99 µM | DENV2-infected cells, cytopathic effect rescue, plate reader | actives 1.7% (n = 350,000); in the data active = CPE inhibition above about 20%, passing the limit was not always enough; tested in BHK-21 cells
F508del corr: correctors of CFTR F508del function in bronchial epithelial cells; AID 720511; activity (quench increase), % at 7.58 µM; CFBE cells, YFP halide quenching; stimulated with forskolin plus potentiator P3; % fluorescence drop versus neutral controls; actives 0.36% (n = 350,000);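 active = mean added fluorescence quench of at least 8% versus neutral control, with both replicates also reaching 8%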;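 also: cells transiently co-express mutant CFTR-F508del with the halide-sensitive YFP; corrector assay measuring rescue of mutant channel to the surface after 24 h compound exposure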
ERp5 block: blocks human ERp5 reductase activity on insulin; ERp5 insulin aggregation, absorbance 650 nm, 90 min; Q15084; actives 0.05% (n = 350,000); inhibition, % at 9.99 µM;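 active = mean replicate inhibition above about 25%, with every replicate also reaching it, limit read from the data, passing the limit was not always enough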
Target sequence (Q15084 whole entry, looked up): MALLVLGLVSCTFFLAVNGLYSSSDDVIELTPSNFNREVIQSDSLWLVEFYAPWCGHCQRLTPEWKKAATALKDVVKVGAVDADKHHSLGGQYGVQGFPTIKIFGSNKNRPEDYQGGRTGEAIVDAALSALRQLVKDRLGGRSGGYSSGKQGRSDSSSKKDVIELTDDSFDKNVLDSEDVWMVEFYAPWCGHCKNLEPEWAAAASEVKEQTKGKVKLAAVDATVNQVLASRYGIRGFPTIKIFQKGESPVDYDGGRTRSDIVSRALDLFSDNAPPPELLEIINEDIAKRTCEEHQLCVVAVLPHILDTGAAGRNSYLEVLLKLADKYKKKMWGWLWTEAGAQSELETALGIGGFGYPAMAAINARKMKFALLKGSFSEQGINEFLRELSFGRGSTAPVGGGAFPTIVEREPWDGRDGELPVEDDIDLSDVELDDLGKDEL
Cneo AK release: Cryptococcus neoformans lysis via adenylate kinase release. lysis activity, % at 15 µM. actives 0.2% (n = 360,000). C. neoformans lysis, adenylate kinase release luminescence, 4 h; normalised: neutral wells 0, clomiphene wells 100;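 active = mean lysis activity across replicates of at least 80%, whatever share of replicates individually reach that level; inactive = mean lysis activity below 80%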
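Assay system: log-phase C. neoformans yeast / Quantity: yeast cell density of 5 × 10^6 cells/mL / Medium: fresh YPD growth medium / Compound: single dose / Timing: static 4 h at 37 °C with compound, 1 h detection / Measured by: adenylate kinase release luminescence / Read-out: lysis from increased AK signal / Benchmarks: Clomiphene as positive lysis control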
Each line names hits and unclear results; the compound was inactive in the other large screens; ! = a repeat was not active. In the library only some 2.3% were active in any assay of this set; here they are far more common.

C[C@H]1CN([C@@H](C)CO)S(=O)(=O)c2ccc(C#CCN(C)C)cc2O[C@H]1CN(C)C(=O)C1CCC1	DENV2 CPE 29 (no result: PDI turbidity)
CO[C@H]1CN(C)C(=O)c2ccc(NS(=O)(=O)c3ccccc3Cl)cc2OC[C@H](C)NC[C@H]1C	none (no result: PDI turbidity)
Cc1ccc(NS(=O)(=O)c2ccc(-c3cnc(C4CC4)o3)cc2)cc1	none
COc1ccc(C)cc1Nc1n[n+](-c2ccccc2)c(-c2c(Cl)cccc2Cl)s1	none (no result: C2C12 statin, PDI turbidity, Cneo AK release)
Cc1ccc(S(=O)(=O)NCC[C@@H]2CC[C@H](NC(=O)c3cccc(F)c3)[C@H](CO)O2)cc1	none (no result: PDI turbidity)
C=CCn1c(C)nnc1SCC(=O)NC1CCCCC1	none (no result: C2C12 statin)
O=C(Nc1nc(=O)c2ccccc2s1)c1ccc(Cl)cc1	C2C12 statin 80 (no result: DENV2 CPE, F508del corr, ERp5 block)
Cc1cc(C)n(CC(=O)N2c3ccccc3Sc3ccccc32)n1	C2C12 statin 119 (no result: DENV2 CPE, F508del corr, ERp5 block)
COc1ccc2c3c(n(C)c2c1)[C@@H](CO)N(C(=O)Nc1ccc(F)cc1)CC31CN(S(=O)(=O)c2cccs2)C1	DENV2 CPE 46 (no result: C2C12 statin, PDI turbidity, ERp5 block, Cneo AK release)
CC1=C(C(=O)OCc2ccccc2)C(c2ccccc2)NC(=O)N1 (stereo not given)	DENV2 CPE inconclusive, Cneo AK release 80
CC(C)(C)NC(=O)CSc1nnc(-c2ccccn2)n1-c1ccccc1	none (no result: PDI turbidity)
C[C@H]1CN([C@@H](C)CO)S(=O)(=O)c2ccc(C3=CCCC3)cc2O[C@@H]1CN(C)C(=O)CC1CC1	DENV2 CPE 70 (no result: PDI turbidity)
CCN(Cc1ccccc1)C(=O)CSc1ccccc1C(=O)O	none (no result: C2C12 statin, Cneo AK release)
COCC#Cc1cnc2c(c1)C(=O)N([C@H](C)CO)C[C@H](C)[C@H](CN(C)C(=O)C1CC1)O2	Cneo AK release 101 (no result: PDI turbidity)
CCC(=O)N1C[C@H](O)COC[C@H]2O[C@@H](CC(=O)NCc3ccc(Oc4ccccc4)cc3)CC[C@@H]21	DENV2 CPE 91.5 (no result: PDI turbidity)
C[C@@H]1CN([C@H](C)CO)C(=O)c2cc(C3=CCCC3)cnc2O[C@H]1CN(C)C(=O)Nc1cccc(F)c1	none (no result: PDI turbidity)
O=C(Nc1nc(-c2ccc([N+](=O)[O-])cc2)cs1)C1=COCCO1	DENV2 CPE 41.8
COc1ccc(CCNC(=O)c2c(C)nn(CC(C)C)c2Cl)cc1OC	DENV2 CPE 95 (no result: C2C12 statin)
CCC1(C)Cc2ccccc2C(=S)N1 (stereo not given)	C2C12 statin 87.9
C[C@@H]1CN([C@H](C)CO)C(=O)Cc2cc(NS(=O)(=O)c3ccccc3)ccc2O[C@H]1CN(C)Cc1ccc(Oc2ccccc2)cc1	DENV2 CPE inconclusive (no result: PDI turbidity)
C[C@H](CO)N1C[C@H](C)[C@@H](CN(C)C(=O)CCCN(C)C)OCCCC[C@H](C)Oc2ccc(NS(=O)(=O)c3ccccc3)cc2C1=O	none (no result: C2C12 statin, PDI turbidity)
COC(=O)[C@@]1(CCS(=O)(=O)c2ccccc2)N=C(c2ccc(OCCCO)cc2)O[C@H]1c1ccccc1	DENV2 CPE 27.0 (no result: C2C12 statin, PDI turbidity)
CN1c2ccc(-c3ccc(F)cc3)cc2[C@@H]2[C@@H](CCN2C(=O)C2CCOCC2)[C@H]1CO	none (no result: PDI turbidity)
CCCOc1ccc(/C=c2\sc3nc(-c4ccco4)nn3c2=O)cc1OCC	C2C12 statin 98 (no result: DENV2 CPE, F508del corr, ERp5 block)
CCC(=O)Nc1ccc2c(c1)C(=O)N(C)[C@H]1CC[C@H](CC(=O)NCc3ccc(OC)cc3)O[C@@H]1CO2	none (no result: PDI turbidity)
COc1ccc(CN2CCC(=O)N([C@H](CO)c3ccccc3)CC2)cc1	DENV2 CPE 26.1
O=C(CCN1C(=O)/C(=C/c2ccc3c(c2)OCO3)SC1=S)NNC(=O)c1cccnc1	DENV2 CPE 47 (no result: C2C12 statin, Cneo AK release)
Cc1oc(-c2ccc(Cl)cc2)[n+]([O-])c1C	C2C12 statin 75.6 (no result: DENV2 CPE, F508del corr, ERp5 block)
O=C(NCc1cccc(F)c1)[C@@H]1[C@@H](CO)[C@@H]2Cn3c(cccc3=O)[C@H]1N2C(=O)c1cnccn1	DENV2 CPE 82 (no result: PDI turbidity)
C[C@H]1CCCCO[C@H](CN(C)C(=O)c2ccccc2)[C@@H](C)CN([C@@H](C)CO)C(=O)c2cc(NS(=O)(=O)c3ccc(F)cc3)ccc2O1	none (no result: C2C12 statin, PDI turbidity)
Cc1noc(C)c1S(=O)(=O)Nc1ccc2c(c1)C(=O)N([C@@H](C)CO)C[C@@H](C)[C@@H](CN(C)S(=O)(=O)c1cn(C)cn1)OCCCC[C@H](C)O2	none (no result: C2C12 statin, PDI turbidity)
C/C=C/c1ccc([C@@H]2[C@@H](CO)N3C(=O)CN(C(=O)NC4CCCC4)C[C@@H]23)cc1	none (no result: C2C12 statin, PDI turbidity, Cneo AK release)
CC1CCCCN1C(=O)COC(=O)C1CCN(S(=O)(=O)c2ccc(Cl)c(C(F)(F)F)c2)CC1 (stereo not given)	DENV2 CPE 27.5
CNC[C@H]1Oc2cc(C#CC3(O)CCCC3)ccc2S(=O)(=O)N([C@@H](C)CO)C[C@@H]1C	none (no result: PDI turbidity)
CCOC(=O)CN(C(=O)CNC(=O)c1ccco1)C(C(=O)NC1CCCCC1)c1cccs1 (stereo not given)	C2C12 statin 124 (no result: DENV2 CPE, F508del corr, ERp5 block)
C[C@@H]1CN([C@@H](C)CO)C(=O)CCCn2cc(nn2)CO[C@H]1CN(C)S(=O)(=O)c1ccc(Cl)cc1	DENV2 CPE 20.8!
COc1ccc(S(=O)(=O)NCC(=O)NCc2cc(=O)n(C)c(=O)n2C)cc1	DENV2 CPE 57
CC(C)OC(=O)CCCNc1ccc([N+](=O)[O-])cc1[N+](=O)[O-]	DENV2 CPE 53
COc1cccc(CNC(=O)C[C@@H]2C=C[C@@H](NC(=O)C3CC3)[C@@H](CO)O2)c1	none (no result: PDI turbidity)
CO[C@H]1CC[C@H]2CCOc3ccc(C#N)cc3C(=O)N(C)C[C@H](C)C(=O)N(C)C[C@H]1O2	none (no result: PDI turbidity, F508del corr)
CNC[C@H]1Oc2ccc(NC(=O)Nc3cccc4ccccc34)cc2CC(=O)N([C@H](C)CO)C[C@H]1C	none (no result: PDI turbidity)
CO[C@@H]1CN(C)C(=O)c2ccc(NC(C)=O)cc2OC[C@@H](C)N(C(=O)c2ccc(F)cc2)C[C@@H]1C	none (no result: PDI turbidity)
S=C(NCCc1cccc(Cl)c1)NC1CCCCC1	Cneo AK release 88
C[C@@H]1CCCCO[C@H](CN(C)Cc2ccc3c(c2)OCO3)[C@H](C)CN([C@H](C)CO)C(=O)c2cc(NC(=O)Cc3ccccc3)ccc2O1	none (no result: C2C12 statin, PDI turbidity, ERp5 block)
O=C(C[C@@H]1CC[C@H]2[C@@H](COC[C@H](O)CN2C(=O)c2ccccc2F)O1)NCc1ccccc1	DENV2 CPE 86 (no result: PDI turbidity)
CN(C)CCCNC(=O)C[C@H]1CC[C@H](NS(=O)(=O)c2ccc(F)cc2)[C@H](CO)O1	none (no result: PDI turbidity)
C[C@@H]1COC(=O)[C@H](Cc2ccc(F)cc2)C/C=C\C[C@@H](CC(=O)N[C@H](CO)Cc2ccccc2)C(=O)N1	DENV2 CPE 41
